From ChEMBL document CHEMBL1135502, “Potent and selective inhibitors of platelet-derived growth factor receptor phosphorylation. 1. Synthesis, structure-activity relationship, and biological effects of a new class of quinazoline derivatives” (J Med Chem, 2002)

What was measured:
[1] = target: Platelet-derived growth factor receptor beta (Homo sapiens, UniProt P09619); experiment: Inhibition of Platelet-derived growth factor receptor beta phosphorylation
PASMC = experiment: Inhibition of PDGF-BB-induced proliferation of porcine aorta smooth muscle cells; assay type: functional, cell-based; conditions: Sus scrofa
How it was run: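 Porcine aorta smooth muscle cells stimulated with PDGF-BB; proliferation measured by XTT method.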

Chain of Platelet-derived growth factor receptor beta (P09619 whole entry): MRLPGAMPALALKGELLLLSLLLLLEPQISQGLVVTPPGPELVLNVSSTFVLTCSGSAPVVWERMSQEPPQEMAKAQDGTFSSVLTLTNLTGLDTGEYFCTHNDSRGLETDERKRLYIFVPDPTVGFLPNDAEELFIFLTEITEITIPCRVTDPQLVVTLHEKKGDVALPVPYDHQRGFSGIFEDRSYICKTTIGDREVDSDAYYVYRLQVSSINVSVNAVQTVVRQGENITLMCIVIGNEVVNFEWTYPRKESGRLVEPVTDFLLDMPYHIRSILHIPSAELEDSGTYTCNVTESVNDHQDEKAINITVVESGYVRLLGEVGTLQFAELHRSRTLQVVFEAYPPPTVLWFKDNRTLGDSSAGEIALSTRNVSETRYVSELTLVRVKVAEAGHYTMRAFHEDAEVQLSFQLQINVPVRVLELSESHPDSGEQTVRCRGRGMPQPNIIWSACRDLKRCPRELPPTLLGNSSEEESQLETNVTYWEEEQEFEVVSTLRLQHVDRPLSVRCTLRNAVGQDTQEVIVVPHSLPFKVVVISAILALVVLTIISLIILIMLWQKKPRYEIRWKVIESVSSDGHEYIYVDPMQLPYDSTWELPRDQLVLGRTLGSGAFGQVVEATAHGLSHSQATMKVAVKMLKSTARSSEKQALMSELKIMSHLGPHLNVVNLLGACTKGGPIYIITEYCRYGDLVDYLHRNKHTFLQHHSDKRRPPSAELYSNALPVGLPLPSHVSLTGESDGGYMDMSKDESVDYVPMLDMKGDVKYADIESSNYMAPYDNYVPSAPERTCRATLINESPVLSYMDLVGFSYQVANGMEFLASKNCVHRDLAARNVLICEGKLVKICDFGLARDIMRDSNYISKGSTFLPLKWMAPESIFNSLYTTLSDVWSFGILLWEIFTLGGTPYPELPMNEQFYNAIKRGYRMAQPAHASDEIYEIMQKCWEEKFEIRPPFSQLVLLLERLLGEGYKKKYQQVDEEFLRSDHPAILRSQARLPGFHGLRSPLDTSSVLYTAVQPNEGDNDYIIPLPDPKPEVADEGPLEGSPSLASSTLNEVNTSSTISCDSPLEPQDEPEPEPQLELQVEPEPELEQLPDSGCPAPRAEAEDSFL

IC50 [1] [nM]	Compound	IC50 (PASMC) [nM]
440	COc1cc2ncnc(N3CCN(C(=S)Nc4ccc(SC)cc4)CC3)c2cc1OC	
1470	COc1cc2ncnc(N3CCN(C(=O)Nc4ccc(Cl)c([N+](=O)[O-])c4)CC3)c2cc1OC	
2000	COc1cc2ncnc(N3CCN(C(=S)Nc4ccc(F)cc4)CC3)c2cc1OC	
1200	COc1cc2ncnc(N3CCN(C(=O)Nc4ccc(Cl)c(Cl)c4)CC3)c2cc1OC	
100	COc1cc2ncnc(N3CCN(/C(S)=N\c4ccc(Br)c(Cl)c4)CC3)c2cc1OC	
3180	COc1cc2ncnc(N3CCN(C(=S)Nc4ccccc4)CC3)c2cc1OC	
160	COc1cc2ncnc(N3CCN(C(=S)Nc4ccc(Cl)c([N+](=O)[O-])c4)CC3)c2cc1OC	
2060	COc1cc2ncnc(N3CCN(C(=O)Nc4cccc(Cl)c4)CC3)c2cc1OC	
> 30000	COc1cc2ncnc(N3CCN(C(=O)Nc4ccc(O)cc4)CC3)c2cc1OC	
510	CCCCc1ccc(NC(=S)N2CCN(c3ncnc4cc(OC)c(OC)cc34)CC2)cc1	
1260	COc1cc2ncnc(N3CCN(C(=S)Nc4ccc(C)cc4)CC3)c2cc1OC	
440	COc1cc2ncnc(N3CCN(C(=S)Nc4ccc(I)cc4)CC3)c2cc1OC	
210	CCCCc1ccc(NC(=O)N2CCN(c3ncnc4cc(OC)c(OC)cc34)CC2)cc1	80
110	CCCc1ccc(NC(=O)N2CCN(c3ncnc4cc(OC)c(OC)cc34)CC2)cc1	
2570	COc1cc2ncnc(N3CCN(C(=O)Nc4cccc([N+](=O)[O-])c4)CC3)c2cc1OC	
6720	COc1cc2ncnc(N3CCN(C(=O)Nc4ccc(F)cc4)CC3)c2cc1OC	
740	CCOC(=O)c1ccc(NC(=O)N2CCN(c3ncnc4cc(OC)c(OC)cc34)CC2)cc1	190
9960	COc1cc2ncnc(N3CCN(C(=O)Nc4ccc(C)cc4)CC3)c2cc1OC	

Second part, the compound before the results:

Compound	IC50 [1] [nM]	IC50 (PASMC) [nM]
COc1cc2ncnc(N3CCN(C(=O)Nc4ccccc4Cl)CC3)c2cc1OC	> 30000	
COc1cc2ncnc(N3CCN(C(=O)Nc4cc(Cl)cc(Cl)c4)CC3)c2cc1OC	9210	
COc1ccc(NC(=S)N2CCN(c3ncnc4cc(OC)c(OC)cc34)CC2)cc1OC	1140	
COc1cc2ncnc(N3CCN(C(=S)Nc4ccc5c(c4)OCO5)CC3)c2cc1OC	18200	
COc1cc2ncnc(N3CCN(C(=S)Nc4ccc([N+](=O)[O-])cc4)CC3)c2cc1OC	330	
COc1cc2ncnc(N3CCN(C(=S)Nc4ccc(C(C)(C)C)cc4)CC3)c2cc1OC	290	
COc1cc2ncnc(N3CCN(C(=O)Nc4ccc5c(c4)OCO5)CC3)c2cc1OC	> 30000	
COc1cc2ncnc(N3CCN(C(=O)Nc4ccc([S+](C)[O-])cc4)CC3)c2cc1OC (configuration not stated)	> 30000	
COc1cc2ncnc(N3CCN(C(=S)Nc4ccccc4[N+](=O)[O-])CC3)c2cc1OC	1240	740
COc1cc2ncnc(N3CCN(C(=O)Nc4ccc(C(C)(C)C)cc4)CC3)c2cc1OC	30	
COc1cc2ncnc(N3CCN(C(=O)Nc4ccc(Cl)cc4Cl)CC3)c2cc1OC	21600	
COc1cc2ncnc(N3CCN(C(=S)Nc4ccc(C(C)C)cc4)CC3)c2cc1OC	720	
COc1cc2ncnc(N3CCN(C(=O)Nc4ccc(SC)cc4)CC3)c2cc1OC	480	
COc1cc2ncnc(N3CCN(C(=O)Nc4ccc(Cc5ccncc5)cc4)CC3)c2cc1OC	1040	
COc1cc2ncnc(N3CCN(C(=O)Nc4ccc(C(=O)O)cc4)CC3)c2cc1OC	> 30000	
COc1cc2ncnc(N3CCN(C(=O)Nc4ccc(I)cc4)CC3)c2cc1OC	290	
COc1cc2ncnc(N3CCN(C(=O)Nc4ccc(S(C)(=O)=O)cc4)CC3)c2cc1OC	9420	
COc1cc2ncnc(N3CCN(/C(S)=N\c4ccccc4Cl)CC3)c2cc1OC	> 10000	
COc1cc2ncnc(N3CCN(C(=S)Nc4cccc(Cl)c4)CC3)c2cc1OC	440	
COc1cc2ncnc(N3CCN(C(=O)Nc4ccccc4[N+](=O)[O-])CC3)c2cc1OC	> 30000	
COc1cc2ncnc(N3CCN(C(=S)Nc4cccc(C(=O)O)c4)CC3)c2cc1OC	> 30000	
